The entries come from a sample that favours hits as a whole.
Dynein cargo inh – blocks dynein driven cargo transport along microtubules; 3617.4 mouse cells, GR-EGFP nuclear translocation imaging; test concentration mostly 20 µM; stimulated with dexamethasone, 1 µM; active compounds read low; hit rate 0.47% among 220,000; z-score, hits read low;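 active means plate z-score of nuclear minus cytoplasmic receptor signal below a set negative limit, without overly bright fluorescence or cell loss, cut at about -3.5 in these data, passing the limit was not always enough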;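 further: z-score of nuclear minus cytoplasmic ring GR-EGFP intensity difference per well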
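medium = tetracycline-free induction medium containing charcoal-stripped FBS | also added = 1.0 µM final dexamethasone stimulus | schedule = 48 h induction, 1 h compound, 30 min dex at 37 °C | technique = fixed, Hoechst-stained cells imaged at 10x for EGFP | measure = GR-EGFP nuclear translocation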
ABCB6 inh 2 – inhibitors of human ABC transporter ABCB6; Q9NP58; K562-ABCB6 porphyrin accumulation, flow cytometry, 1 h; active compounds read low; fluorescence ratio to DMSO, % at 10 µM; hit rate 0.19% among 360,000; AID 602162;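 active means fluorescence ratio to DMSO below 75%, the collection mean minus 3 SD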;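 further: signal is porphyrin accumulated inside mitochondria; 100% equals median channel fluorescence of DMSO control wells; lower ratio means ABCB6 inhibition with less porphyrin fluorescence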
p-CIP stab down – p/CIP protein destabilization | Q05BA5 | F442A p/CIP-EGFP cells, EGFP fluorescence, 16 h | decrease of EGFP signal, % at 10 µM | hit rate 0.01% among 290,000 | AID 1984;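 active means EGFP signal decrease of at least 30% at 10 µM or well 3 SD below plate mean, unless failing retest; inactive means the rest, including hits failing retest or dose response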
KCC2 mod – KCC2 (human) Cl- transport modulation. Q9H2X9. KCC2 cells, thallium flux FluoZin-2 fluorescence. B-score of Tl+ flux slope (higher = more flux/activation; lower = inhibition) at 10 µM. hit rate 2.2% among 190,000. AID 1456;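 active means thallium flux slope and its plate-corrected score both differing from the plate sample mean at a set confidence after two filtering rounds, in either direction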;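 further: slope of fluorescence scaled to starting intensity during 10 to 20 s after thallium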
V-ATPase pHluor – regulators of yeast V-ATPase proton transport; S. cerevisiae, pHLuorin cytosolic pH fluorescence; hit rate 0.37% among 350,000; response, % at 10 µM; AID 504577; in the data active means response mostly above about 7.3%, no sharp cut-off; inactive means mostly below about 5.4%; further: actives read high
The depositor's hits bear a star; . = no result shown.

SMILES	Dynein cargo inh	ABCB6 inh 2	p-CIP stab down	KCC2 mod	V-ATPase pHluor
CC(=O)c1ccc(OCC(O)CN2CCN(S(=O)(=O)c3c(C)c(C)cc(C)c3C)CC2)cc1 (stereo not drawn)	.	99.0	-14.6	.	6.4
CC1=C/C(=N\OS(=O)(=O)c2ccccc2)C(C(C)C)=CC1=O	-4.72*	98.0	6.1	-2.13	29.9*
O=C(NNC(=O)c1ccco1)c1ccccc1	1.14	104.0	-12.3	0.98	3.2
Cc1ccc(C)c(NC(=S)NNC(=O)c2cc3c(s2)CCC(C)C3)c1 (stereo not drawn)	-0.0332	92.0	2.5	28.4*	-2.6
Cc1ccc(CC2(c3ccccc3)NC(=O)NC2=O)cc1 (stereo not drawn)	.	103.0	.	.	14.9*
CCOc1ccc(C(C)=O)cc1CN1c2ccc(S(N)(=O)=O)cc2CC1C (stereo not drawn)	.	97.0	-4.9	.	0.5
COC(=O)c1c(NC(=O)c2ccccc2)sc(C(=O)c2ccccc2)c1C	-0.385	104.0	3.0	8.42*	2.2
COc1cc(NC(=O)C2C3CCC(O3)C2C(=O)O)cc(OC)c1 (stereo not drawn)	.	100.0	-5.8	.	3.9
CN1CCC(N(C)C(=O)c2ccc(Cl)c(S(=O)(=O)N3CCCCC3)c2)CC1	.	97.0	.	.	9.9
CCC/C=N/NC(=O)c1ccccc1O	0.568	98.0	3.5	0.333	1.5
O=C(OCc1nc2ccsc2c(=O)[nH]1)c1cccc(S(=O)(=O)N2CCOCC2)c1	.	98.0	.	.	3.9
Cc1c(Cl)cccc1NC(=O)C(=O)NNC(=O)c1ccccc1F	-0.934	96.0	7.6	88.5*	-8.3
C/C(=N\Nc1cccc(C(=O)O)c1)c1cc2ccccc2o1	-0.681	98.0	10.1	0.0169	1.1
CC(C)C(=O)NC(=S)N(Cc1ccccc1)Cc1ccccc1	1.57	104.0	-0.7	41.7*	0.3
CCCC1NC(=O)c2cc3ccccc3cc2-n2c1nc1cc(Cl)ccc1c2=O (stereo not drawn)	.	101.0	.	.	0.2
S=C(Nc1cccc(Br)c1)c1ccccc1	0.82	91.0	-21.0	3.65*	5.4
CCOC(=O)C1=C(CSc2nc(-c3ccncc3)ccc2C#N)OC(N)=C(C#N)C1c1cccnc1 (stereo not drawn)	-1.55	89.0	-21.0	-2.72	0.1
Cc1ccc(NC(=O)c2ncn(CCCN3CCN(c4ncccn4)CC3)n2)cc1C	.	97.0	.	.	-2.2
Cc1ccc(S(=O)(=O)/N=C2/C=C(Sc3ncn[nH]3)C(=O)c3ccccc32)c(C)c1	-3.61*	.	-3.5	0.925	.
C=CCn1c(=S)[nH]c2sc3c(c2c1=O)CCCC3	.	95.0	6.6	.	-0.4
Cc1nnsc1S(=O)c1ccccc1Cl (stereo not drawn)	.	87.0	-0.6	.	-0.7
C/C(=N\Nc1ncnc2sc(C)c(C)c12)c1ccccn1	.	524.0	-515.8	.	69.6*
CN1/C(=C/C=N/NC(=O)c2ccc([N+](=O)[O-])cc2)C(C)(C)c2ccccc21	0.743	109.0	-6.5	-3.35	3.0
O=C(COc1ccc(-c2nnco2)cc1)N1CCOCC1	.	92.0	.	.	15.0*
COC(=O)C(O)(NC(=O)NC(C)=O)C(F)(F)F (stereo not drawn)	-0.339	99.0	-5.9	0.657	14.2*
SMILES	Dynein cargo inh	ABCB6 inh 2	p-CIP stab down	KCC2 mod	V-ATPase pHluor
CCCc1cc(=O)n2[nH]c(-c3ccco3)nc2n1	1.41	89.0	-3.3	-0.267	15.7*
CCOc1ccc(-n2c3nc4ccccc4nc3c3c(=O)n(Cc4ccco4)cnc32)cc1	-1.55	.	.	2.78*	.
NC(=O)c1ccc2c(c1)OCCO2	-0.035	105.0	3.6	-3.19*	0.5
CCN(CC)CCNC(=O)CSc1c2c(nc3cc(Cl)ccc13)CCCC2	-3.93*	98.0	2.7	-0.41	-1.8
C/C(=N\NC(=O)c1ccccc1)c1cccc(Br)c1	0.756	99.0	2.0	2.03	0.2
Cc1cccc(NC(=S)NNC(=O)c2csc3c2CCC(C)C3)c1 (stereo not drawn)	-0.837	96.0	0.4	25.1*	-2.3
CC(C)CC(=O)NC(=S)N(Cc1ccccc1)Cc1ccccc1	1.61	92.0	-16.1	49.3*	-1.8
Cc1ccc2oc(=O)c3cc(C(=O)N4CCN(C(=O)c5ccco5)CC4)sc3c2c1	-1.1	.	-3.7	-2.47*	.
COc1ccc(N2CSC3=C(C#N)C(c4cc(OC)c(OC)cc4OC)CC(=O)N3C2)c(OC)c1 (stereo not drawn)	0.126	102.0	-9.8	.	-1.2
N#Cc1ccccc1NC(=O)c1ccc2c(Cl)c3c(nc2c1)CCCC3	-0.696	94.0	-14.1	-0.865	-7.5
CC1CC(C)CN(C(=O)COc2ccc(-c3nnco3)cc2)C1 (stereo not drawn)	0.769	103.0	-3.2	.	0.3

High-throughput results as filed in PubChem BioAssay.
